Reference: publication PMC3960997 (Biochimica et biophysica acta, 2013)

How the values were obtained:
full length TDP-43 [1] = molecular target: T1, full length TDP-43 (Homo sapiens, UniProt Q13148); assay: Inhibition of bt-TG12 binding to full length TDP-43
In short: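 In the same Tris pH 7.0 buffer, GST-tagged full-length TDP-43 (1.6 nM) was preincubated 15-30 min at RT with test-compound dilutions. 1.0 nM biotinylated TG12 was then added for 2 hr at RT. Streptavidin Tb donor and anti-GST d2 acceptor (2.6 μg/mL) were added for 1 hr, then time-resolved fluorescence 665/620 ratio. IC50 from three-parameter dose-response fit; geometric means of four determinations.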

full length TDP-43 [2] = molecular target: T1, full length TDP-43; assay: Inhibition of UBQLN2 binding to full length TDP-43
In short: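 Test-compound dilutions were preincubated 15-30 min at room temperature with GST-tagged full-length TDP-43 (100 ng/mL, 1.6 nM) in 20 mM Tris pH 7.0, 2 mM MgCl₂, 0.05% CHAPS, 1% glycerol. HIS-UBQLN2 (100 ng/mL, 1.4 nM) was added for 2 hr at RT. Anti-GST Tb donor plus anti-HIS d2 acceptor were added for 1 hr. Read-out was TR-FRET 665/620 nm ratio (ex 330 nm). IC50 from three-parameter fit; geometric mean of four determinations.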

full length TDP-43 [3] = molecular target: T1, full length TDP-43; assay: Mode of inhibition of UBQLN2 binding to full length TDP-43
In short: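 Saturation series: GST-tagged full-length TDP-43 (100 ng/mL, 1.6 nM) with HIS-UBQLN2 (1.0–60 nM), plus oligonucleotide (0–1 μM) or test compound (0–32 μM), 2 hr at RT. Anti-GST/anti-HIS HTRF antibodies were added for 1 hr; nonspecific binding taken without TDP-43. Global nonlinear fits to mixed versus noncompetitive inhibition models compared by F-test; Ki from global model. Duplicates, repeated at least three times.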

[4] = molecular target: T2, C-terminal TDP-43 (261-414 aa) (Homo sapiens, UniProt Q13148); assay: Mode of inhibition of UBQLN2 binding to C-terminal TDP-43
In short: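 GST-tagged C-terminal TDP-43 (261-414 aa, 4.6 nM) was incubated 2 hr at RT with a HIS-UBQLN2 concentration series, with no test compound or 1, 3.2, 10 or 32 μM. Anti-GST/anti-HIS HTRF antibodies were added for 1 hr, then TR-FRET ratio; nonspecific binding measured without TDP-43. Saturation isotherms globally fitted to a competitive inhibition model. Duplicates, repeated at least three times.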

[5] = molecular target: T2, C-terminal TDP-43 (261-414 aa); assay: UBQLN2 saturation binding to C-terminal TDP-43; details: read-out: KD for UBQLN2 binding to C-terminal TDP-43, C-terminal TDP-43 (261-414 aa) 4.6 nM, n=4
[6] = molecular target: T3, N-terminal TDP-43 (1-260 aa) (Homo sapiens, UniProt Q13148); assay: UBQLN2 saturation binding to N-terminal TDP-43; details: N-terminal TDP-43 (1-260 aa) 2.2 nM, data not shown
T3 sequence (Q13148 1-260): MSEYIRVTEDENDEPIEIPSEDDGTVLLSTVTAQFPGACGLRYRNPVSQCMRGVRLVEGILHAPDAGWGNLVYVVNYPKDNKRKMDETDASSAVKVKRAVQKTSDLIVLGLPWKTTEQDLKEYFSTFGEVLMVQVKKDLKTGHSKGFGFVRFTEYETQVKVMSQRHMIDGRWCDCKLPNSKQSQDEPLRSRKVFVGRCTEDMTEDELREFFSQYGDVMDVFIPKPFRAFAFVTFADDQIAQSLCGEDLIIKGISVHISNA

[7] = molecular target: T3, N-terminal TDP-43 (1-260 aa); assay: Inhibition of bt-TG12 binding to N-terminal TDP-43; details: 1.0 nM bt-TG12, N-terminal TDP-43 2.2 nM, n=3
In short: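 GST-tagged N-terminal TDP-43 (1-260 aa; 100 ng/mL, 2.2 nM) was incubated 2 hr at RT with 1.0 nM biotinylated TG12 and either unlabeled oligonucleotide (1 pM–1 μM) or HIS-UBQLN2 (0.3 pM–0.3 μM). Streptavidin Tb donor plus anti-GST d2 acceptor (2.6 μg/mL) were added for 1 hr. Normalized to % bound (0% = 1.0 μM unlabeled TG12); IC50 from three-parameter fit. Duplicates, experiment repeated three times.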

full length TDP-43 [8] = molecular target: T1, full length TDP-43; assay: Mode of inhibition of bt-TG12 binding to full length TDP-43; details: F-test comparison of global fits with the mixed inhibition model
In short: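 Biotinylated TG12 (3–1300 pM) was incubated 2 hr at RT with GST-tagged full-length TDP-43 (1.6 nM), without or with HIS-UBQLN2 (1.0, 3.2, 10, 32 nM). Streptavidin Tb donor and anti-GST d2 acceptor (2.6 μg/mL) were added for 1 hr; nonspecific binding measured without TDP-43. Global nonlinear fits to mixed versus noncompetitive inhibition models compared by F-test. Duplicates, repeated at least three times.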

[9] = molecular target: N-terminal 6XHIS tagged full length UBQLN2 (human, UniProt Q9UHD9 1-624); assay: AlphaScreen or HTRF
N-terminal 6XHIS tagged full length UBQLN2, sequence (Q9UHD9 whole entry): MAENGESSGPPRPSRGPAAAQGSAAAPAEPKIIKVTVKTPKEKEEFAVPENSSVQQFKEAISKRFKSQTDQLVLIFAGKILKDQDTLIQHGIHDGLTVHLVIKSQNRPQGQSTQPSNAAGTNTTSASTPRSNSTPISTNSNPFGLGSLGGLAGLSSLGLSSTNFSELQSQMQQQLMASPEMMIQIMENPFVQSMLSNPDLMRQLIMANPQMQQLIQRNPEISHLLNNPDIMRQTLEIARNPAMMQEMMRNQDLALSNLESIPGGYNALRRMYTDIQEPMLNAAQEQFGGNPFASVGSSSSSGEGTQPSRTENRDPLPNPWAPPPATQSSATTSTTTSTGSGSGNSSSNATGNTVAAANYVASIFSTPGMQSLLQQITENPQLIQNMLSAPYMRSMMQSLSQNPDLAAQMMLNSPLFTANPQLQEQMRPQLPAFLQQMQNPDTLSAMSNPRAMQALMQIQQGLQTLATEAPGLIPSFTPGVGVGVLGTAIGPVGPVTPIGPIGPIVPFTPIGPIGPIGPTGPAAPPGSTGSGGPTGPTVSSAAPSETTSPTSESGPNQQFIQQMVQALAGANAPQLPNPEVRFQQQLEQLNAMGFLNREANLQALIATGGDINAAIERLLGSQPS

T1 sequence (Q13148 whole entry): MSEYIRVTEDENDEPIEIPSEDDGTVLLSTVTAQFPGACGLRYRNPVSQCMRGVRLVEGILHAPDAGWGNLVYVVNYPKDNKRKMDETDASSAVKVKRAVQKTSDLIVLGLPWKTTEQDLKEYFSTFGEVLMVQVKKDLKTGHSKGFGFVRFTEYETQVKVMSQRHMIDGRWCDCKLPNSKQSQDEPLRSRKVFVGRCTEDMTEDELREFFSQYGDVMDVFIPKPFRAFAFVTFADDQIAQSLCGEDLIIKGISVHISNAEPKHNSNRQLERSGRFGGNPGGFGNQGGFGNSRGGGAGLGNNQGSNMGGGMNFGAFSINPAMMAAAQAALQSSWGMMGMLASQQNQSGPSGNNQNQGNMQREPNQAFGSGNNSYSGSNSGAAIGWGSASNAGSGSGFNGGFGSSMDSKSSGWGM

“5′-CTGCTTTTTGCCTGTACTGGGTCTCTGTGGTT-3′ (DNA CTGCTTTTTGCCTGTACTGGGTCTCTGTGGTT; chemistry not given here) [TAR32, reference compound]” was tested. Which “Fold IC50 relative to TG12 for inhibition of nucleic acid binding” value (full length TDP-43 [1]; bt-TG12 binding to full length TDP-43) did it give?
The value was ~ 10 fold.

And the IC50 (full length TDP-43 [1]; read-out: IC50 (95% CI) inhibition of bt-TG12 binding to full length TDP-43, 1.0 nM bt-TG12, TDP-43 1.6 nM, geometric mean of four determinations (Section 2.4))?
The IC50 was 16 nM.

Which results are given for COc1ccc(-c2cc(NCCCN(C)C)c3ccccc3n2)cc1 [AAQ1, (3-{[2-(4-methoxyphenyl)quinolin-4-yl]amino}propyl)dimethylamine]?
IC50 (full length TDP-43 [1]): 1000 nM; IC50 (full length TDP-43 [2]): 5500 nM; Fold less potent for inhibition of UBQLN2 binding compared to inhibition of nucleic acid binding to TDP-43 (full length TDP-43 [2]; full length TDP-43): 5 fold; Ki (full length TDP-43 [3]): 3400 nM; Mode of inhibition of UBQLN2 binding to full length TDP-43 (full length TDP-43 [3]; F-test comparison of global fits with the mixed inhibition model): competitive; Ki [4]: 4200 nM; Mode of inhibition of UBQLN2 binding to C-terminal TDP-43 ([4]; C-terminal TDP-43 (261-414 aa)): competitive

Which IC50 (full length TDP-43 [1]) does the source give for CN(C)CCN(C)c1cc(-c2ccccc2)nc2ccccc12 [AAQ2, N-[2-(dimethylamino)ethyl]-N-methyl-2-phenylquinolin-4-amine] here?
The IC50 was greater than 100 nM.

What about the “IC50 inhibition of bt-TG12 binding to TDP-43” value (full length TDP-43 [1]; 1.0 nM bt-TG12, TDP-43 1.6 nM) of the same molecule?
Its value is “no activity”.

And the IC50 (full length TDP-43 [2])?
Its IC50 is greater than 100 nM.

And the “IC50 inhibition of UBQLN2 binding to TDP-43” value (full length TDP-43 [2]; 1.4 nM UBQLN2, TDP-43 1.6 nM)?
The value was “no activity”.

“UBQLN2: N-terminal 6XHIS tagged full length UBQLN2 protein, custom made by ProteinTech Group” was tested. Which Kd [5] did it give?
The Kd was 8.7 nM.

What about the “UBQLN2 binding to N-terminal TDP-43” value [6] of the same molecule?
Its value is “unable to detect appreciable UBQLN2 binding”.

And the “IC50 for inhibition of bt-TG12 binding to N-terminal TDP-43” value [7]?
The value was “unable to inhibit”.

And the “Mode of inhibition of bt-TG12 binding to full length TDP-43” value (full length TDP-43 [8])?
The value was “noncompetitive”.

B1: Human N-terminal GST tagged C-terminal TDP-43 (261-414 aa) (domain or fragment, UniProt Q13148 261-414, looked up)
chain: EPKHNSNRQLERSGRFGGNPGGFGNQGGFGNSRGGGAGLGNNQGSNMGGGMNFGAFSINPAMMAAAQAALQSSWGMMGMLASQQNQSGPSGNNQNQGNMQREPNQAFGSGNNSYSGSNSGAAIGWGSASNAGSGSGFNGGFGSSMDSKSSGWGM
How did the Kd [9] turn out when B1 was run?
The Kd was 8.7 nM.
